Sampled rows, rich in hits. Any-hit rate of the full collection: about 3%.
Ecoli rRNA inh = reduced GFP signal of wild-type E. coli, primary screen, bacterial rRNA inhibitor project, GFP/RFP fluorescence, OD600, single point; E. coli WT GFP vs humanized-ribosome RFP mutants, 24 h; hits give low values; DMSO median 0, no signal -100; GFP signal change (wild-type ribosome), % (test concentration not listed); actives 1.6% (n = 350,000); AID 720706, 2013;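 active means significant combined selectivity score with lowered wild-type GFP, culture density cut under 30%, mutant RFP and density less affected; inactive means any of these conditions unmet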
Statin myotox sup = suppressors of statin myotoxicity in C2C12 myotubes, primary screen, cell-based, single point, plate reader; rescue of ATP level, % at 7.49 µM; actives 0.78% (n = 330,000); C2C12 myotubes + simvastatin, ATP luminescence, 48 h; scaled: DMSO 0, geranylgeraniol control 100;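 active means mean ATP rescue above about 67%, or every replicate alone reaching that limit, limit read from the data, passing the limit was not always enough; inconclusive means no clear call, values can overlap the other calls; inactive means mean under the limit and some replicate under it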;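 further: myotubes were challenged with 10 µM simvastatin during compound exposure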
SIRT5 inh = SIRT5 desuccinylase inhibitors, primary screen, biochemical, fluorescence imaging, single point, set 5 | actives 1.1% (n = 330,000) | inhibition, % at 15 µM | Purified SirT5, succinyl-peptide AMC, trypsin-coupled fluorescence; in the data active means inhibition above about 15%; inconclusive means no clear call, values can overlap the other calls
Target sequence (Q9NXA8 whole entry, looked up): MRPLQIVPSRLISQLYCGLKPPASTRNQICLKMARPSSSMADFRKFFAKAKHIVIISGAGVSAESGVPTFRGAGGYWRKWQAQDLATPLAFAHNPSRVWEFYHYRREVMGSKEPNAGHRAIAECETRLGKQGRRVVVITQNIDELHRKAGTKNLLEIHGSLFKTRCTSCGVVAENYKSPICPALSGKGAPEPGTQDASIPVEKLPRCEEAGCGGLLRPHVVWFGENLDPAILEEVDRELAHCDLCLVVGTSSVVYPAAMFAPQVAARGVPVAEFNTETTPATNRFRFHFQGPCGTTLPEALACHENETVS
PGC1a acetyl inh = inhibitors of PGC1a acetylation signal, primary screen, cell-based, U2OS, AlphaScreen, inhibitor mode. AlphaScreen anti-acetyl-lysine; with virally co-expressed GCN5 acetyltransferase. inhibition, % at 15.6 µM. actives 0.17% (n = 350,000);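 active means every replicate shows inhibition of at least 40%; inconclusive means mean inhibition at least 40% but some replicate below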;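 further: 0% = neutral control wells and 100% = positive control wells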
S100A4 MyoIIA = inhibitors of S100A4-myosin IIA peptide binding, primary screen, biochemical, fluorescence polarization, TAMRA-MyoIIA peptide. inhibition, % at 10.7 µM. AID 652163, 2013. actives 0.14% (n = 360,000);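 active means mean inhibition of at least 70% across replicates, with every replicate also reaching that level; inconclusive means mean inhibition reaches 70% but some replicates fall short; inactive means mean inhibition below 70%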
Target sequence (P26447 whole entry, looked up): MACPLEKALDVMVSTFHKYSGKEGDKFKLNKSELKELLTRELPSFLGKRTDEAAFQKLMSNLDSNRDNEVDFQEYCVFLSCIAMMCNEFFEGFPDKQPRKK
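Material: human S100A4 monomer with TAMRA-labelled myosin IIA peptide; buffer or medium: HEPES pH 7.2 with CaCl2, KCl, NaCl, DTT, Triton; compound dosing: one concentration per compound; schedule: 5 min incubation before reading; benchmarks: neutral control DMSO, positive control TFP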
Cneo AK release = Cryptococcus neoformans cell lysis inducers, primary screen, AK release luminescence, single concentration | C. neoformans lysis, adenylate kinase release luminescence, 4 h; normalised: neutral wells 0, clomiphene wells 100 | lysis activity, % at 15 µM | actives 0.2% (n = 360,000);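 active means mean lysis activity across replicates of at least 80%, whatever share of replicates individually reach that level; inactive means mean lysis activity below 80%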
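Material: C. neoformans cells | Amount: Yeast cell density of 5 × 10^6 cells/mL | Medium: Fresh YPD growth medium | Dosing: Single dose | Times: Static 4 h at 37 °C with compound, 1 h detection | Detection: AK luminescence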
AID977621 = growth inhibition of wild-type GFP E. coli, dose response, H69 mutant RFP, cherry-pick | shares compounds with Ecoli rRNA inh | E. coli wild-type GFP strain growth, fluorescence, 24 h | activity change, negative = inhibition at 50 µM | 1,900 tested, under 10 active;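 active means Wild-type ribosome reporter drop at least double the humanized mutant ribosome reporter drop, growth loss under a set limit; inconclusive means no clear call, values can overlap the other calls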;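 further: wild-type GFP and H69 mutant RFP strains grown together 50/50 in each well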
AID977628 = E. coli growth inhibition, wild-type GFP versus h24 humanized RFP strain, dose response, h24 mutant RFP vs wild-type GFP, cherry-pick | activity change, negative = inhibition at 50 µM | 1,900 tested, under 10 active | E. coli WT GFP strain growth, fluorescence, 24 h | shares compounds with Ecoli rRNA inh;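 active means compound lowering the normal-ribosome reporter at least twice as much as the humanized-ribosome reporter, growth loss under a set limit; inconclusive means no clear call, values can overlap the other calls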;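 further: wild-type GFP and h24 humanized RFP strains co-cultured 1 to 1 per well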
* hit, by the source's call.

Results for O=C(CC1C(=O)N(c2ccc(Cl)cc2)C(=S)N1CCc1ccncc1)Nc1ccc(F)cc1 (stereo not drawn) ?
Ecoli rRNA inh: -21.2*; Statin myotox sup: -31.9; SIRT5 inh: -0.8; PGC1a acetyl inh: 5.2; S100A4 MyoIIA: 0.7; Cneo AK release: 3.0; AID977621: -6.69

How did COc1ccc2cc3cc(C(=O)N4CCCCCC4)oc3nc2c1 do in these assays?
Statin myotox sup: -28.2; PGC1a acetyl inh: -0.5; Cneo AK release: -11.0

Results for CO[C@@H]1CN(C)C(=O)c2ccc(NC(=O)NC3CCCCC3)cc2OC[C@@H](C)N(CCc2ccccc2)C[C@H]1C ?
Ecoli rRNA inh: -1.4; Statin myotox sup: 2.9; SIRT5 inh: 4.6; PGC1a acetyl inh: 4.8; S100A4 MyoIIA: 7.7; Cneo AK release: -2.7

What do the screens show for `CCN(CC)CCN(C(=O)c1ccc2c(c1)CCCC2)c1nc2ccc(F)cc2s1`?
Ecoli rRNA inh: -23.4*; Statin myotox sup: -2.3; SIRT5 inh: -6.0; PGC1a acetyl inh: -5.6; S100A4 MyoIIA: 3.4; AID977621: -12.7

What do the screens show for `CCC(=O)N1CC(=O)N2[C@H](CO)[C@@H](c3ccc(-c4ccccc4F)cc3)[C@@H]2C1`?
Ecoli rRNA inh: 6.0; SIRT5 inh: 1.0; PGC1a acetyl inh: 12.7; S100A4 MyoIIA: 52.1

What do the screens show for `O=C(CC(=O)Nc1ccccc1[N+](=O)[O-])Nc1ccccc1[N+](=O)[O-]`?
Ecoli rRNA inh: -15.1; Statin myotox sup: -14.5; SIRT5 inh: -0.9; PGC1a acetyl inh: 4.4; S100A4 MyoIIA: -7.4; Cneo AK release: -0.1

What do the screens show for `O=C(Cc1cccnc1)N1CC(=O)N2[C@H](C1)[C@@H](c1ccc(C3=CCCCC3)cc1)[C@@H]2CO`?
Ecoli rRNA inh: -16.7*; SIRT5 inh: -1.8; PGC1a acetyl inh: -6.2; S100A4 MyoIIA: 3.0; AID977628: inconclusive

How did CNC(=O)C[C@H]1CC[C@@H]2[C@H](COc3ccc(NC(=O)c4ccc(OC)cc4)cc3C(=O)N2C)O1 do in these assays?
Ecoli rRNA inh: -7.1; Statin myotox sup: 5.9; SIRT5 inh: -0.1; PGC1a acetyl inh: 2.0; S100A4 MyoIIA: 0.8; Cneo AK release: -0.8

What do the screens show for `COC(=O)c1ccc(CSc2nc3ccccc3s2)o1`?
Ecoli rRNA inh: -32.7*; Statin myotox sup: -5.5; SIRT5 inh: -1.0; PGC1a acetyl inh: 4.2; S100A4 MyoIIA: 3.9; Cneo AK release: -5.2; AID977621: 11.1; AID977628: -2.88

Results for O=C(OCC1COc2ccccc2O1)c1ccccc1F (stereo not drawn) ?
Ecoli rRNA inh: -20.2*; Statin myotox sup: -11.3; SIRT5 inh: 0.7; PGC1a acetyl inh: 6.1; S100A4 MyoIIA: -2.0; Cneo AK release: -6.9; AID977621: -0.304; AID977628: -2.74

How did O=C(Cc1ccccc1[N+](=O)[O-])Nc1cccc(S(=O)(=O)NC2=NCCCCC2)c1 do in these assays?
Ecoli rRNA inh: -2.9; Statin myotox sup: 15.4; SIRT5 inh: -6.9; PGC1a acetyl inh: -7.0; S100A4 MyoIIA: -6.4; Cneo AK release: 3.0

Results for O=C(CCC(=O)N1CCN(c2ccc(F)cc2)CC1)c1ccc(F)cc1 ?
Ecoli rRNA inh: -20.5*; SIRT5 inh: -1.2; S100A4 MyoIIA: -1.9; AID977621: -1.84; AID977628: -11.7

How did CCNC(=O)Nc1ccc2c(c1)C(=O)N(C)[C@H]1CC[C@@H](CC(=O)NCc3ccc(F)cc3)O[C@H]1CO2 do in these assays?
Ecoli rRNA inh: -4.0; Statin myotox sup: 3.1; SIRT5 inh: 6.2; PGC1a acetyl inh: 1.4; S100A4 MyoIIA: 0.5; Cneo AK release: -9.1

What do the screens show for `N#Cc1c(F)cccc1N1CCC(C#N)CC1`?
Ecoli rRNA inh: 1.4; SIRT5 inh: -9.7; S100A4 MyoIIA: 0.9

How did C[C@@H]1CN([C@@H](C)CO)C(=O)c2cc(C3=CCCCC3)cnc2O[C@H]1CN(C)Cc1ccncc1 do in these assays?
Ecoli rRNA inh: 0.8; Statin myotox sup: 6.5; SIRT5 inh: 2.9; PGC1a acetyl inh: 6.5; S100A4 MyoIIA: -9.7; Cneo AK release: 15.8

Results for O=C(NCc1ccc2c(c1)OCO2)C1CCC(=O)N1C1CCCCC1 (stereo not drawn) ?
Ecoli rRNA inh: -23.4*; SIRT5 inh: -4.2; PGC1a acetyl inh: 5.4; S100A4 MyoIIA: -3.3; Cneo AK release: -1.5; AID977621: -1.55; AID977628: inconclusive

What do the screens show for `CN1CCN(C(=O)c2cc3nc(-c4ccco4)cc(C(F)(F)F)n3n2)CC1`?
Ecoli rRNA inh: -27.4*; SIRT5 inh: -4.5; S100A4 MyoIIA: 1.4; AID977621: -9.88; AID977628: -4.42

What do the screens show for `COc1ccc(O)c(-c2[nH]ncc2C(=O)c2cccc(C)c2)c1`?
Ecoli rRNA inh: -13.1; Statin myotox sup: 7.0; SIRT5 inh: -2.4; PGC1a acetyl inh: 4.8; S100A4 MyoIIA: 0.7; Cneo AK release: -0.6

What do the screens show for `O=C(COC(=O)c1ccc2c(c1)C(=O)N(c1cccc3ncccc13)C2=O)c1ccc(Cl)cc1`?
Ecoli rRNA inh: 9.8; Statin myotox sup: 5.2; SIRT5 inh: -1.9; PGC1a acetyl inh: 2.6; S100A4 MyoIIA: 1.1; Cneo AK release: 2.9

What do the screens show for `CC(C)Cc1nnc(NC(=O)c2ccc3c(=O)n4c(nc3c2)CCC4)s1`?
Ecoli rRNA inh: -21.1*; Statin myotox sup: 2.1; SIRT5 inh: 2.2; S100A4 MyoIIA: -4.6; Cneo AK release: 4.7; AID977621: -10.6; AID977628: -9.88

How did CCCCSc1n[nH]c(=S)c2nc[nH]c12 do in these assays?
Statin myotox sup: -13.4; PGC1a acetyl inh: -10.9; S100A4 MyoIIA: -0.8; Cneo AK release: 0.5

How did COc1ccccc1CNC(=O)c1cc2sccc2n1C do in these assays?
Ecoli rRNA inh: -20.4*; SIRT5 inh: 2.2; PGC1a acetyl inh: -1.2; S100A4 MyoIIA: 1.0; AID977621: -5.15

Screens from PubChem.
